Read-outs that look alike come from different tables or passages of the source.
Experiments:
LPS-induced TNFa release = details: read-out: IC50 of LPS-induced TNFa release, cited from earlier work
[1] = Pharmacokinetic properties in mice; format: in vivo; details: 5 mg/kg
How it was run: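 Male ICR mice were dosed at 5 mg/kg. The stock dosing sample was 10 mg test compound in 10 ml saline containing 1% DMSO, 40% 2-hydroxypropyl-β-cyclodextrin and 6% Solutol HS 15. It was vortexed and sonicated until fully dissolved.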

mice [2] = test: Open-field test; format: in vivo
How it was run: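 Naive male ICR mice received test compound, rolipram or vehicle by i.p. injection. Thirty minutes later each was placed in the centre of an open-field box with its floor divided into 4 identical squares and explored for 5 min. Line crossings (all four paws over the line) and rears were counted. Means ± S.E., n = 8–9; one-way ANOVA with Dunnett's test.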

mice [3] = test: Object recognition test; format: in vivo; details: i.p. 30 min prior to the test; for memory in the object recognition test: Fig. 5A
How it was run: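 Male ICR mice (22–24 g) were housed at 22–23 °C on a 12-h light-dark cycle with free food and water. Test compound, rolipram or vehicle was given i.p. 30 min before testing. Mice were trained to tell a novel from a familiar object with a 24-hour delay. Exploration times (Tn, Tf) were recorded over 3 min. n = 8–9; one-way ANOVA with Dunnett's post hoc test.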

PDE4D = details: read-out: IC50 against PDE4D; racemic Zl-n-91; cited from earlier work
mice [4] = details: at the same dose required for producing a memory-enhancing effect; cited from earlier work
PDE8A1 (480–820) = PDE8A1 (480–820) (Homo sapiens, UniProt O60658); test: PDE enzymatic assay with 3H-cAMP or 3H-cGMP as substrates; format: biochemical
How it was run: (§1)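 PDE catalytic domains were incubated with 20 mM Tris-HCl pH 7.5, 10 mM MgCl2, 0.5 mM DTT and 3H-cAMP or 3H-cGMP (20–40k cpm/assay) for 15 min at room temperature. The reaction was stopped with 0.2 M ZnSO4, and product was precipitated with 0.2 N Ba(OH)2. Supernatant radioactivity was scintillation-counted. Nine inhibitor concentrations were tested; rolipram was the reference.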

PDE3A1 (665–1141) = PDE3A1 (665–1141) (Homo sapiens, UniProt Q14432); test: as above; format: biochemical
How it was run: as §1

PDE5A1 (535–860) = PDE5A1 (535–860) (Homo sapiens, UniProt O76074); test: PDE enzymatic assay with 3H-cAMP or 3H-cGMP as substrates; format: biochemical
How it was run: (§2)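 Recombinant PDE catalytic domains incubated at room temperature for 15 min in 20 mM Tris.HCl pH 7.5, 10 mM MgCl2, 0.5 mM DTT, with 3H-cAMP or 3H-cGMP at 20–40k cpm/assay. Stopped with 0.2 M ZnSO4. Product precipitated with 0.2 N Ba(OH)2. Unreacted substrate in supernatant counted by liquid scintillation. Nine inhibitor concentrations tested. Rolipram served as reference.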

PDE11A4 (563–934) = target: T1, PDE11A4 (563–934) (Homo sapiens, UniProt Q9HCR9); test: PDE enzymatic assay with 3H-cAMP or 3H-cGMP as substrates; format: biochemical
T1 sequence (Q9HCR9 563-933 limits assumed): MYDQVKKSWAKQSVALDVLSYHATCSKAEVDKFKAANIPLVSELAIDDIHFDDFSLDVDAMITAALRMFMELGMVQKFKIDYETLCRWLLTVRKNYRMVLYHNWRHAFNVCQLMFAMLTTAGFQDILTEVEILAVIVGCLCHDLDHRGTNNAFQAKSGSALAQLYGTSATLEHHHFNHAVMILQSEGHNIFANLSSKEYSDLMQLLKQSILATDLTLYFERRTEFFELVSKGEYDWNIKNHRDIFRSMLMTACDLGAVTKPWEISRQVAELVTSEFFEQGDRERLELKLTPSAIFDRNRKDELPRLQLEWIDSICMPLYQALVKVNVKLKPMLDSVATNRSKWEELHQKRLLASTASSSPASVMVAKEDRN
How it was run: as §1

PDE7A1 (130–482) = PDE7A1 (130–482) (Homo sapiens, UniProt Q13946); test: PDE enzymatic assay with 3H-cAMP or 3H-cGMP as substrates; format: biochemical
How it was run: as §2

PDE4B2B = PDE4B2B (Homo sapiens, UniProt Q07343); test: as above; format: biochemical; details: IC50, PDE4B2B (152–528)
How it was run: as §2

PDE9A1 (181–506) = PDE9A1 (181–506) (Homo sapiens, UniProt O76083); test: as above; format: biochemical
How it was run: as §2

PDE2A3 (580–941) = PDE2A3 (580–941) (Homo sapiens, UniProt O00408); test: as above; format: biochemical
How it was run: as §2

PDE10A2 (448–789) = PDE10A2 (448–789) (Homo sapiens, UniProt Q9Y233); test: PDE enzymatic assay with 3H-cAMP or 3H-cGMP as substrates; format: biochemical
How it was run: as §1

[5] = doses of 0.01–0.5 mg/kg, 30 min after injection

Sequence of PDE3A1 (665–1141) (Q14432 665-1141): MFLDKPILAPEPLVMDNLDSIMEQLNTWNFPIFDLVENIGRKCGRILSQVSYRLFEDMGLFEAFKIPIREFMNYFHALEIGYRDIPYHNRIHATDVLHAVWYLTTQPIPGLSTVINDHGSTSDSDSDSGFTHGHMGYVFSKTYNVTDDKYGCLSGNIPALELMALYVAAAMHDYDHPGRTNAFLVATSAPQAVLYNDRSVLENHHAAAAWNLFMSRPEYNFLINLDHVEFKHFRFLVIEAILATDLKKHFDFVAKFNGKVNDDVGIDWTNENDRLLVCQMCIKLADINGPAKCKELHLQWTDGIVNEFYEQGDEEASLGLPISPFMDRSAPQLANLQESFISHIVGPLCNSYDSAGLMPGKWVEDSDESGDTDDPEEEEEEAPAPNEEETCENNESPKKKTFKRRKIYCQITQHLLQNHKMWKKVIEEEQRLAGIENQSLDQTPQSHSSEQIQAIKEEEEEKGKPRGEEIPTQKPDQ
Sequence of PDE7A1 (130–482) (Q13946 130-482): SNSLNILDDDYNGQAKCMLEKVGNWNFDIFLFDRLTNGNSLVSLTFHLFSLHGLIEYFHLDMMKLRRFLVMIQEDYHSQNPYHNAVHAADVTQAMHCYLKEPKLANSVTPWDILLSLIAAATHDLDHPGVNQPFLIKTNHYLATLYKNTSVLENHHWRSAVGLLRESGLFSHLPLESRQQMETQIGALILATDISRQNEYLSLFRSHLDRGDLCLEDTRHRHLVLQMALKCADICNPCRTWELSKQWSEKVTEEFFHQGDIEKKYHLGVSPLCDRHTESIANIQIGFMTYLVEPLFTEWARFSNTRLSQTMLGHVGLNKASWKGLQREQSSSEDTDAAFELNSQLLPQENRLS
Sequence of PDE10A2 (448–789) (Q9Y233 714-1055): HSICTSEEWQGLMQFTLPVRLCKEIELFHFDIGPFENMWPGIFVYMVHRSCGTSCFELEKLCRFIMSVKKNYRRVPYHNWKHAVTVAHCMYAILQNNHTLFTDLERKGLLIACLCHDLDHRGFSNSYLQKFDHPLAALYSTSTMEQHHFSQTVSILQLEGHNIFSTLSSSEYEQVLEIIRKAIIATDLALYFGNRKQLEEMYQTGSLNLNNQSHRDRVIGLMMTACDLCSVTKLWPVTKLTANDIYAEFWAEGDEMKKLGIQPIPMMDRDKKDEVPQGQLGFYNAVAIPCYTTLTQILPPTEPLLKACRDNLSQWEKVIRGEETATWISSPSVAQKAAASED
Sequence of PDE2A3 (580–941) (O00408 580-941): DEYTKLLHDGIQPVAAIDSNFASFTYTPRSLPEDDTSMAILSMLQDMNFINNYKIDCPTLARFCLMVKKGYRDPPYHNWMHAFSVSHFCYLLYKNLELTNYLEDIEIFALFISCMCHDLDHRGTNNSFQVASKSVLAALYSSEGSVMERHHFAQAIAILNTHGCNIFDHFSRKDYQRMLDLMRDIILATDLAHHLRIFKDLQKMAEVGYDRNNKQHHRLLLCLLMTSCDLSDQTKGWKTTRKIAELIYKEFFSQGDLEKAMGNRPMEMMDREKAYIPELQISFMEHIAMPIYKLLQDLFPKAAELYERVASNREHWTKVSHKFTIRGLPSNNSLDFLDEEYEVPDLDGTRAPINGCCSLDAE
Sequence of PDE9A1 (181–506) (O76083 241-566): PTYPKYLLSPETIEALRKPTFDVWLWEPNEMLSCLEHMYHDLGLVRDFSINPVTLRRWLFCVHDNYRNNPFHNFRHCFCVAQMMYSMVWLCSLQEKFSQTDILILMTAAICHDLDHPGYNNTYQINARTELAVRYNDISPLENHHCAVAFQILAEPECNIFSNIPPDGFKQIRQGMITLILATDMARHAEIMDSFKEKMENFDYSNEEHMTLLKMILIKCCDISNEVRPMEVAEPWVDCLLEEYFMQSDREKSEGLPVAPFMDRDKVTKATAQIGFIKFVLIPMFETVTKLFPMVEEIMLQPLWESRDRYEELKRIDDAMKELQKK
Sequence of PDE4B2B (Q07343 324-700): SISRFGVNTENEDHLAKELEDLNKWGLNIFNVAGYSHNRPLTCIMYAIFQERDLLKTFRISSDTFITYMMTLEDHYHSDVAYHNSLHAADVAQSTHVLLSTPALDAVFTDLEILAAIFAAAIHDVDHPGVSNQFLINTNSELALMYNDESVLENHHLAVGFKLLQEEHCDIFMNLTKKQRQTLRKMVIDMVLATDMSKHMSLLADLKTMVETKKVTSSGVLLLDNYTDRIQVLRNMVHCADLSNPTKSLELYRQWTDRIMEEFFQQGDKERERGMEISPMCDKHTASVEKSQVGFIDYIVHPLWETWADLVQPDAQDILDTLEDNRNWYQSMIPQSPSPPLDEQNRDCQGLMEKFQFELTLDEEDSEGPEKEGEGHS
Sequence of PDE8A1 (480–820) (O60658 480-820): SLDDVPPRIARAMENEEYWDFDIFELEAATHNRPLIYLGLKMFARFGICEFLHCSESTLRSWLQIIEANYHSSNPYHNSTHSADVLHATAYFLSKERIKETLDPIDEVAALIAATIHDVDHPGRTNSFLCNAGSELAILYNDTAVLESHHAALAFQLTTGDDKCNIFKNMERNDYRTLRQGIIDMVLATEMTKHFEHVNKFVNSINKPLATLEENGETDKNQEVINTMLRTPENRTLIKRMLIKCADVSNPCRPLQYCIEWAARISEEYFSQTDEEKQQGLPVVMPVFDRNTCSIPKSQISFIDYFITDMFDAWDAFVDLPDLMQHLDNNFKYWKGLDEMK

In the case of `COc1ccc([C@]2(C#N)CC[C@@H](C(=O)O)CC2)cc1OC1CCCC1` [cilomilast, reference compound], the IC50 (LPS-induced TNFa release; whole blood) is given as over 10 µM.

In the case of `CC(C)CC(=O)c1ccc(OC(F)F)c(OC2CCOC2)c1` (centres unmarked) [Zl-n-91, 1-(4-(difluoromethoxy)-3-((tetrahydrofuran-3-yl)oxy)phenyl)-3-methylbutan-1-one], the IC50 (LPS-induced TNFa release; whole blood cell) is given as 0.04 µM, the “CL(F)” value ([1]; PO, male mice) is given as 342 mL/min/kg and the “F (bioavailability)” value ([1]; PO, male mice) is given as 33.3%. For the same molecule, the AUC ([1]; male, ICR, mouse, plasma, iv) was 728 ng·h/mL, the AUC(0-t) ([1]; male, ICR, mouse, plasma, iv) was 725 ng·h/mL and the C0 ([1]; male, ICR, mouse, plasma, iv) was 6030 ng/mL. The MRT inf ([1]; male, ICR, mouse, plasma, iv) was 20.4 min, the Vd ([1]; male, ICR, mouse, plasma, iv) was 2.31 L/kg and the clearance ([1]; male, ICR, mouse, plasma, iv) was 115 mL/min/kg. The half-life ([1]; male, ICR, mouse, plasma, iv) was 37.2 min, the AUC ([1]; male, ICR, mouse, plasma, po) was 244 ng·h/mL and the AUC(0-t) ([1]; male, ICR, mouse, plasma, po) was 241 ng·h/mL. For the same molecule, the Cmax ([1]; male, ICR, mouse, plasma, po) was 96.5 ng/mL, the Tmax ([1]; male, ICR, mouse, plasma, po) was 120 min and the Vd/F ([1]; male, ICR, mouse, plasma, po) was 39.9 L/kg. The half-life ([1]; male, ICR, mouse, plasma, po) was 81 min, the locomotor activity (mice [2]) was “not altered” and the sedation (mice [2]; dose of 0.5 mg/kg) was “does not produce sedation”. The line crossings (mice [2]; [5]) was “altered neither”, the rears (mice [2]; [5]) was “altered neither” and the “memory in the object recognition test” value (mice [3]) was “enhanced memory”. For the same molecule, the IC50 (PDE4D) was 0.026 µM.

For `COc1ccc(C2CNC(=O)C2)cc1OC1CCCC1` (centres unmarked) [rolipram], the locomotor activity (mice [4]) is listed as “decreased locomotor activity”, the “increase of discrimination ratio (Tn-Tf)/(Tn+Tf)” value (mice [3]; 0.3 mg/kg, versus vehicle) is listed as “about 4 times” and the “memory in the object recognition test” value (mice [3]) is listed as “enhanced memory”.

In the case of `CC(C)CC(=O)c1ccc(OC(F)F)c(O[C@H]2CCOC2)c1` [(S)-Zl-n-91, 1-(4-(difluoromethoxy)-3-((tetrahydrofuran-3-yl)oxy)phenyl)-3-methylbutan-1-one], the IC50 (PDE8A1 (480–820)) is reported as 8.6 ± 0.7 µM, the IC50 (PDE3A1 (665–1141)) is reported as 46 ± 3 µM and the IC50 (PDE5A1 (535–860)) is reported as 130 ± 23 µM. For the same molecule, the IC50 (PDE11A4 (563–934)) was 23 ± 4 µM, the IC50 (PDE7A1 (130–482)) was 17 ± 3 µM and the IC50 (PDE4B2B) was 0.02 ± 0.004 µM. For the same molecule, the IC50 (PDE9A1 (181–506)) was 84 ± 10 µM, the IC50 (PDE2A3 (580–941)) was 83 ± 12 µM and the IC50 (PDE10A2 (448–789)) was 16 ± 1 µM.

— article PMC6088244 (Biochemistry, 2018)
